# Measured values taken from article PMC2939729 (Cancer cell, 2010).
# Legend:
# [1] = tested on: xenografted human (HeLa) or syngeneic mouse (LL/2) tumors; assay: In vivo tumorigenesis experiments; set-up: species or system mice
# How it was run: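 Tumour cells in DMEM were injected s.c. into the right flank of 6-week-old mice: HeLa at 5 × 10^5 into Nod/Scid mice, or LL/2 at 1 × 10^6 into C57Bl/6 mice. Groups of 6 received 50 mg/kg i.p. twice daily, starting day 1, 7 or 14 (HeLa, to day 28) or day 1, 7 or 10 (LL/2, to day 17). Controls received carrier solution. Tumours were measured by caliper every 2–3 days, volume = L × W² × 0.52. BrdU was detected in tumour sections with anti-BrdU antibody, DAPI counterstain (6 mice, 9 slices). Student's t test was used.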
# [2] = tested on: cancer cell lines; assay: Proliferation of a wide variety of cancer cell lines; type: cell-based
# [3] = target: BMK1 (Homo sapiens, UniProt Q13164); assay: A549 xenograft: BMK1 activation and p21 in tumor homogenates; type: in vivo; conditions: Nod/Scid mice, 50 mg/kg twice a day, 2 days
# BMK1, sequence (Q13164 whole entry): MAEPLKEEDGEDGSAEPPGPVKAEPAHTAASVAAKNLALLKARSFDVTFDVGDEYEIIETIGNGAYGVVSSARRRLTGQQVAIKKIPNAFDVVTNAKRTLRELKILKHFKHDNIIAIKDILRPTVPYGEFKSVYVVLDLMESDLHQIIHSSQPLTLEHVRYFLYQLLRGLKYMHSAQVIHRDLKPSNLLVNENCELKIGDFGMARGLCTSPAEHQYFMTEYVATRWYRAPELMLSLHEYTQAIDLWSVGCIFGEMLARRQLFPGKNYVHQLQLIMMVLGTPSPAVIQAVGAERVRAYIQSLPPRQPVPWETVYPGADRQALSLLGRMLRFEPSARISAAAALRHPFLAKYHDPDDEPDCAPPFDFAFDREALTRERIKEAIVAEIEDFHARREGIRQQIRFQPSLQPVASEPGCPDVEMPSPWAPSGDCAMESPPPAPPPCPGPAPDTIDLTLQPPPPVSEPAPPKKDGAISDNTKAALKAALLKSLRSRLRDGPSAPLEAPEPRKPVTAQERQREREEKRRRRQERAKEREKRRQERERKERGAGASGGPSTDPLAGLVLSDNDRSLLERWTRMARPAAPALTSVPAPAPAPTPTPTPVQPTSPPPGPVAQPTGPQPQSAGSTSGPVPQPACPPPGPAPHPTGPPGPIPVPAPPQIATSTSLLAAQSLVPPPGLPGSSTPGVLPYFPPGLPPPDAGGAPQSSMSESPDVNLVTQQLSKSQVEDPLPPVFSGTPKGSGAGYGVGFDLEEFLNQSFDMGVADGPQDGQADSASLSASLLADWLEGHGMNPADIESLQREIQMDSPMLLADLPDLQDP
# [4] = target: T1, MEK5 (Homo sapiens, UniProt Q13163); assay: KiNativ profiling in HeLa cell lysates; type: binding; conditions: at up to 50 μM
# T1 sequence (Q13163 1-448): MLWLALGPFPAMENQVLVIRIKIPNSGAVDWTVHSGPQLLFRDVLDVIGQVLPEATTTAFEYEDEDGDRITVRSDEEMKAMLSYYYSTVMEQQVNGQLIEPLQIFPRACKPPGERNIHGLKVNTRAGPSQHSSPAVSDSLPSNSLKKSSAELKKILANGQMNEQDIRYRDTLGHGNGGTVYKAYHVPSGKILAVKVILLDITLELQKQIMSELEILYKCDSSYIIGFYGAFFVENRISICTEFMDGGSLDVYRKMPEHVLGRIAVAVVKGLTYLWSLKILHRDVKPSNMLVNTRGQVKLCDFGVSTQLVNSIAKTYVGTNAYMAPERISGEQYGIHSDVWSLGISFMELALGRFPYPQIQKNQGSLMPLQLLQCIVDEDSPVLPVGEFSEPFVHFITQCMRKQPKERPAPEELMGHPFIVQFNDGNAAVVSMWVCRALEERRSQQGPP
# How it was run: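 HeLa lysates (5 mg/mL total protein) were preincubated 15 min with test compound at 50, 10, 2, 0.8 or 0 μM. ATP or ADP acylphosphate probe was then added (5 μM final) for 10 min, and the reaction was stopped with urea and processed for MS. Each kinase signal came from up to four fragment ions of its peptide-probe conjugate. % inhibition was taken against untreated lysate, with duplicate reactions.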
# [5] = Tolerability experiments in mice, 14 days
compound,measurement,setting,value
CCOc1cc(N2CCC(O)CC2)ccc1Nc1ncc2c(n1)N(C)c1ccccc1C(=O)N2C [XMD8-92],incorporation of BrdU during tumor cell division,"[1]; HeLa or LL/2 tumor sections, immuno-staining",effectively inhibited
same,inhibition of tumor growth,"[1]; mice, 50 mg/kg twice a day intraperitoneally",95%
same,side effects to the animals,"[1]; tumor-bearing mice, 50 mg/kg twice a day intraperitoneally",without obvious side effects
same,effect on proliferation,[2],inhibitory effect
same,BMK1 activation in tumors,[3],effectively inhibit
same,p21 expression in tumors,[3],induce
same,inhibition of MEK5,[4],not significantly inhibited
same,vasculature instability,[5]; XMD8-92-treated mice,No vasculature instability
same,plasma concentrations of drug,"[5]; mice, IP dosing of 50 mg/kg, maintained throughout the 14 days",approximately 10 μM
